Assays:
Type in all cases: cell-based
[1] = biological target: RNA polymerase II (Mus musculus) (UniProt P08775+Q8CFI7+P97760+A0A3Q4L2S8+Q80UW8+P61219+P62488+Q923G2+P60898+O08740+Q63871+P62876); assay: Inhibition of RNA polymerase II in mouse B16-F1 migrating cells assessed as fold change in Gtf3c4-RNA stability at 0.1 mM measured by ChIP-seq analysis relative to control cells
[2] = biological target: Histone-lysine N-methyltransferase EZH2 (Mus musculus) (UniProt Q61188); assay: Inhibition of EZH2 in mouse B16-F1 migrating cells assessed as fold change in H3K27me3-independent regulated Cntnap1-mRNA expression at 3 uM measured by […] analysis relative to control cells
Outline: (§1)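 Confluent B16-F1 cells on fibronectin-coated plates were scratched at multiple sites, washed once with DMEM and left to migrate 3 h in growth medium (37 °C, 7% CO2); unscratched cells served as control. GSK343 (3 µM) was added 3 h before lysis. Poly A mRNA was sequenced (RNA-seq), with 5 replicates for untreated and 3 for treated cells. Differential expression was called by linear model with batch correction, at FDR <0.05 and fold change ≥1.3.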

[3] = biological target: Histone-lysine N-methyltransferase EZH2 (Mus musculus) (UniProt Q61188); assay: Inhibition of EZH2 in mouse B16-F1 migrating cells assessed as fold change in H3K27me3-buffered regulated Sqle-mRNA expression at 3 uM measured by […] analysis relative to control cells; outline: as §1
[4] = biological target: Histone-lysine N-methyltransferase EZH2 (Mus musculus) (UniProt Q61188); assay: Inhibition of EZH2 in mouse B16-F1 migrating cells assessed as fold change in H3K27me3-buffered regulated Pcf11-mRNA expression at 3 uM measured by […] analysis relative to control cells
Outline: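 Confluent B16-F1 cells on fibronectin-coated plates, cultured at 37 °C and 7% CO2, were scratched at multiple sites to induce migration. They were then held 3 h in growth medium containing 3 µM GSK343, with the inhibitor added 3 h before lysis. Unscratched cells served as controls. Poly A mRNA was analysed by RNA-seq (n=3 GSK343, n=5 controls). Linear models removed batch effects, and buffered genes were those altered only under GSK343 (FDR <0.05, fold change >1.3).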

Sequence of Histone-lysine N-methyltransferase EZH2 (Mus musculus) (Q61188 whole entry): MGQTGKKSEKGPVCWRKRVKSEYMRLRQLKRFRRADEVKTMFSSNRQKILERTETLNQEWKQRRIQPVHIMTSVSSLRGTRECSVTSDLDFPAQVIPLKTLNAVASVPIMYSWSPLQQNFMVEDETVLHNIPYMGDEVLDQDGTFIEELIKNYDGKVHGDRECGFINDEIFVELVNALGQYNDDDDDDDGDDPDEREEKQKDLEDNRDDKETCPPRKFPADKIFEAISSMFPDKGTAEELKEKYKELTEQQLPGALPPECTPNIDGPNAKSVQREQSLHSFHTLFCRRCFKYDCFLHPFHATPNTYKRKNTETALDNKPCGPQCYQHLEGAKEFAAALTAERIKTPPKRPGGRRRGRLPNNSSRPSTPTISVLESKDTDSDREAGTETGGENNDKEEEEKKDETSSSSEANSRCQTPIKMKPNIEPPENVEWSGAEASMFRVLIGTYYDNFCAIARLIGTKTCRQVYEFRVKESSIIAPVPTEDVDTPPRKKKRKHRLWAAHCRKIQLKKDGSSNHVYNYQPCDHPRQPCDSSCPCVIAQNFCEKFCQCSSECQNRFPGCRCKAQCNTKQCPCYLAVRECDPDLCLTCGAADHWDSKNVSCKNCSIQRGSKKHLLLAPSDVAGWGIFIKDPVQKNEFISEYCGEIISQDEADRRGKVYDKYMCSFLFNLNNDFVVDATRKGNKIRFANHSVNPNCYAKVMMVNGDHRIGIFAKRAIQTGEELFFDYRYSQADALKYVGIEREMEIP

OC[C@H]1O[C@@H](n2cnc3cc(Cl)c(Cl)cc32)[C@H](O)[C@@H]1O
log2FC [1]: -0.54

CCCc1cc(C)[nH]c(=O)c1CNC(=O)c1cc(-c2ccnc(N3CCN(C)CC3)c2)cc2c1cnn2C(C)C
log2FC [2]: -0.76 | log2FC [3]: 0.39 | log2FC [4]: -0.39
